Calls of active or inactive are those of the source. The rule behind the calls is not given here.
What was measured:
[1] = tested on: KYSE-510; assay: Antiproliferative activity against human cisplatin resistant KYSE-510 cells assessed as reduction in cell viability incubated for 72 hrs by MTT assay; type: functional, cell-based; details: KYSE-510, 72 h
In short: (§1)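 Cells seeded overnight in 96-well plates, then exposed to increasing concentrations (compound dissolved in DMSO, diluted in medium) for the stated time. MTT (5 mg/ml in PBS) added for 15 min, formazan dissolved in DMSO, absorbance read at 544 nm minus 690 nm background. IC50 = concentration giving 50% signal decrease. At least three independent experiments in triplicate.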

[2] = tested on: A2780; assay: Induction of apoptosis in human A2780 cells assessed as decrease in claspin expression at 5 uM incubated for 24 hrs by proteome profiler analysis; type: functional, cell-based
In short: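 A2780 cells treated 24 h with 5 µM, then apoptosis-related proteins read on an antibody array (Proteome Profiler human apoptosis array) per kit instructions.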

[3] = tested on: A2780cisR; assay: Antiproliferative activity against human A2780cisR cells assessed as reduction in cell viability incubated for 24 hrs by MTT assay; type: functional, cell-based; in short: as §1
[4] = tested on: A2780; assay: Induction of apoptosis in human A2780 cells assessed as increase in intracellular calcium level at 1 and 30 uM incubated for 30 mins by fluorimetry; type: functional, cell-based
In short: (§2)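 Cells seeded in 96-well plates overnight, washed twice with Krebs-HEPES buffer, loaded 1 h at 37 °C in the dark with Oregon Green BAPTA-1 AM (final 3 µM) and Pluronic F-127. Buffer replaced, PXA added, fluorescence at 544 nm recorded for 30 min, with or without 1 mM extracellular Ca2+. Three experiments, mean ± SEM.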

[5] = tested on: HCT-116; assay: Antiproliferative activity against human HCT116 cells assessed as reduction in cell viability incubated for 72 hrs by MTT assay; type: functional, cell-based; details: HCT-116, 72 h; in short: as §1
[6] = tested on: A2780cisR; assay: Induction of apoptosis in human A2780cisR cells assessed as depolarization of mitochondrial membrane potential at 1 uM by TMRE staining based flow cytometry; type: functional, cell-based; details: TDE = time-dependent effect
In short: (§3)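 Cells seeded overnight; complete medium swapped for FBS-free medium just before treatment to avoid TMRE ester cleavage. Exposure to PXA for 1 h, 2 h or 24 h. TMRE staining 20 min, cells collected by trypsinisation, ΔΨm read by flow cytometry. Medium served as negative control, 20 µM CCCP as positive control. Mean ± SEM reported.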

[7] = tested on: J82; assay: Cell cycle arrest in human J82 cells assessed as accumulation at G1 phase at 1 uM incubated for 24 hrs by propidium iodide staining based flow cytometry (reference value: 69.6%); type: functional
In short: (§4)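 After 24 h exposure, cells washed in ice-cold PBS. About 2 million cells fixed in cold 70% ethanol at −20 °C for at least 24 h. Stained with 0.1% Triton X-100, 200 µg/ml RNase A and 20 µg/ml propidium iodide in PBS, 15 min at 37 °C in the dark. DNA content read by flow cytometry with doublet discrimination. Medium as untreated control, paclitaxel as G2/M control. Three independent experiments.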

[8] = tested on: A2780cisR; assay: Antiproliferative activity against human A2780cisR cells assessed as reduction in cell viability incubated for 72 hrs by MTT assay; type: functional, cell-based; in short: as §1
[9] = tested on: A2780; assay: Cell cycle arrest in human A2780 cells assessed as accumulation at G1 phase at 10 uM incubated for 24 hrs by propidium iodide staining based flow cytometry (reference value: 61.8%); type: functional; in short: as §4
[10] = tested on: A2780; assay: Induction of apoptosis in human A2780 cells assessed as accumulation in subG1 phase incubated for 24 hrs by propidium iodide staining based flow cytometry (reference value: 10%); type: functional
In short: (§5)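 Cells plated in 24-well plates (about 100,000/well) for one day, then treated 24 h. Where used, caspase inhibitor Q-VD-OPh (20 µM) was added 1 h before. Cells lysed in hypotonic buffer (0.1% sodium citrate, 0.1% Triton X-100, 100 µg/ml propidium iodide) overnight at 4 °C in the dark. Sub-G1 fraction read by flow cytometry. Medium control, cisplatin positive control.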

[11] = tested on: A2780; assay: Cell cycle arrest in human A2780 cells assessed as accumulation at G1 phase incubated for 24 hrs by propidium iodide staining based flow cytometry; type: functional; in short: as §4
[12] = tested on: A2780; assay: Reduction of H2O2-induced ROS generation in human A2780 cells at 316 nM incubated for 18 hrs by H2DCFDA staining based flow cytometry; type: functional, cell-based
In short: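 Cells plated overnight in growth medium (approx. 150,000 cells/well), exposed to compound for 18 h. Then washed with PBS and moved to phenol red-free RPMI-1640 without FBS or antibiotics. Loaded with 10 µM H2DCF-DA, 30 min, 37 °C, dark. One aliquot then given 250 µM H2O2 for 1 h at 37 °C in the dark. DCF fluorescence read by flow cytometry; three independent experiments.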

[13] = tested on: J82; assay: Induction of apoptosis in cisplatin resistant human J82 cells assessed as accumulation in subG1 phase at 5 uM incubated for 24 hrs by propidium iodide staining based flow cytometry relative to control; type: functional; in short: as §5
[14] = tested on: A2780cisR; assay: Induction of apoptosis in human A2780cisR cells assessed as increase in intracellular calcium level at 1 to 30 uM incubated for 30 mins by fluorimetry; type: functional, cell-based; in short: as §2
[15] = tested on: CAL-27; assay: Antiproliferative activity against human CAL27 cells assessed as reduction in cell viability incubated for 72 hrs by MTT assay; type: functional, cell-based; details: CAL-27, 72 h; in short: as §1
[16] = tested on: A2780; assay: Induction of apoptosis in human A2780 cells assessed as depolarization of mitochondrial membrane potential at 1 uM by TMRE staining based flow cytometry; type: functional, cell-based; details: TDE = time-dependent effect
In short: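 Cells seeded overnight; medium switched to FBS-free just before treatment to avoid TMRE ester cleavage. Exposure 1 h, 2 h or 24 h, then TMRE staining for 20 min. Cells trypsinized, centrifuged at 4 °C and read by flow cytometry. Medium as negative control, 20 µM CCCP as positive control. […]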

[17] = tested on: A2780; assay: Cell cycle arrest in human A2780 cells assessed as accumulation at G1 phase at 5 uM incubated for 24 hrs by propidium iodide staining based flow cytometry (reference value: 61.8%); type: functional; in short: as §4
[18] = Antiproliferative activity against human Cal27CisR cells assessed as reduction in cell viability incubated for 72 hrs by MTT assay; type: functional, cell-based; in short: as §1
[19] = species on record: Homo sapiens; assay: Ratio of IC50 for induction of mitochondrial membrane depolarization in cisplatin resistant human J82 cells to IC50 for induction of mitochondrial membrane depolarization in human A2780cisR cells after 2 hrs by TMRE staining based flow cytometry; type: functional, cell-based; in short: as §3
[20] = tested on: J82; assay: Induction of apoptosis in human J82 cells assessed as mitochondrial membrane potential at 1 uM incubated for 2 hrs by hoechst 33342 staining based fluorescence microscopy; type: functional, cell-based
In short: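 J82 cells treated 2 h with PXA, then labelled 20 min with TMRE plus Hoechst 33342. ΔΨm read by high-content fluorescence imaging. Untreated medium and 20 µM CCCP served as controls.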

[21] = tested on: A2780cisR; assay: Induction of apoptosis in human A2780cisR cells assessed as decrease in mitochondrial membrane potential at 1 uM incubated for 24 hrs by TMRE staining based flow cytometry; type: functional, cell-based; in short: as §3

For `CC(=O)OC[C@]12Oc3c(-c4ccc(O)c5c4O[C@@]4(COC(C)=O)C(=C(O)C[C@@H](C)[C@H]4OC(C)=O)C5=O)ccc(O)c3C(=O)C1=C(O)C[C@@H](C)[C@H]2OC(C)=O` [PHOMOXANTHONE A], the IC50 [1] was 790 nM, the Activity [2] was “Active” and the IC50 ([3]; read-out: IC50) was 1880 nM. The IC50 ([3]; read-out: pIC50 (converted)) was 1860 nM, the Activity [4] was “Active” and the IC50 [5] was 1820 nM. For the same molecule, the Activity [6] was “Tde”, the Activity [7] was 65% and the IC50 ([8]; read-out: IC50) was 1370 to 1380 nM. It also gave an IC50 ([8]; read-out: pIC50 (converted)) of 1380 nM, an Activity [9] of 78.9% and an Activity [10] of 70%. The Activity [11] was “Dose-dependent effect”, the inhibition [12] was “inactive” and the Activity [13] was 35%. For the same molecule, the Activity [14] was “Active”, the IC50 [15] was 5250 nM and the Activity [16] was “Tde”. The Activity [17] was 75.9%, the IC50 [18] was 5620 nM and the Ratio IC50 [19] was 3. The Activity [20] was “inactive” and the Activity [21] was “Active”.

From ChEMBL document CHEMBL4396943, “The tetrahydroxanthone-dimer phomoxanthone A is a strong inducer of apoptosis in cisplatin-resistant solid cancer cells” (Bioorg Med Chem, 2019)
